Assay outcomes from PubChem BioAssay.
This is a sample that favours compounds with a hit; in the whole collection about 5.8% have one here.
FAK inh – FAK kinase inhibitors, primary screen, biochemical; Focal adhesion kinase 1 (Homo sapiens), Q05397; biochemical FAK kinase activity assay; inhibition, %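 (tested at 7 µM)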; 0.84% of 97,000 active; AID 727, 2007; in the data active means inhibition above about 19%;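 further: 0% = DMSO and 100% = reference compound high control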
Pyk2 oligo antag – antagonists of Pyk2 self-association, primary screen, Q293 cells, FERM NanoBiT luminescence, HTS. z-score (the deposit names both 25 µM and 10 µM). 0.83% of 99,000 active. Protein-tyrosine kinase 2-beta (Homo sapiens), Q14289. active compounds read low;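 active means Z-score of -3 or lower, scaled per plate to the spread of control and sample wells; inactive means z-score above -3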;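 further: negative z-score means lost luminescence so less FERM oligomerization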
PLK1 inh – human PLK1 kinase inhibitors, primary screen, biochemical, TR-FRET; Serine/threonine-protein kinase PLK1 (Homo sapiens), P53350; recombinant PLK1 kinase, TR-FRET peptide phosphorylation; inhibition, % at 10 µM; 0.53% of 97,000 active; AID 619, 2007;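 active means inhibition of 50% or more in the single-concentration screen; inactive means inhibition below 50%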;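 further: 0% = DMSO max control and 100% = H-89 dihydrochloride min control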
PLK1 PBD inh – Plk1 polo box domain binding inhibitors, primary screen, biochemical, fluorescence polarization | Serine/threonine-protein kinase PLK1 (Homo sapiens), P53350 | Plk1 PBD phosphopeptide binding | inhibition, %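 (tested at about 20 µM)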 | 0.13% of 97,000 active; in the data active means inhibition above about 34%, passing the limit was not always enough
Cav32 inh – Cav3.2 calcium influx blockers – cell-based, Fluo-4 calcium fluorescence, FDSS, MLSMR library, primary screen | Voltage-dependent T-type calcium channel subunit alpha-1H (Homo sapiens), O95180 | Cav3.2-expressing cells; active compounds read low | B-score at 10 µM | 4% of 100,000 active | AID 449739, 2010;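 active means single-dose well whose peak fluorescence ratio is a statistical outlier from its plate by either plate-standardised score or position-corrected B-score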
HIV Rev-RRE inh – HIV-1 Rev-RRE binding inhibitors, primary screen, biochemical, FRET, protein-RNA interaction | P05866 | Rev peptide-RRE RNA binding | inhibition, % at 8 µM | 0.79% of 97,000 active | AID 704, 2007;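 active means inhibition above the screen-wide mean plus 3 SD, cut at about 35% in these data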;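 further: 0% = median DMSO wells and 100% = median Neomycin B control wells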
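Assay system: labelled RRE RNA duplex and labelled Rev peptide / Medium: HEPES pH 7.5 salt buffer with EDTA / Reagent: labelled Rev peptide / Schedule: 5 + 15 min at 25 °C / Signal: FRET, excitation 480 nm, emission 540 nm donor and 671 nm acceptor / Benchmarks: DMSO and neomycin B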
Numbers without * were called inactive; [ ] = another dose, or the depositor's remark.

What do the screens show for `CCOc1ccc(N2CSC3=C(C#N)C(c4ccco4)CC(=O)N3C2)cc1` (stereo unspecified)?
FAK inh: -1; Pyk2 oligo antag: 0.38; PLK1 inh: -2; PLK1 PBD inh: -23; Cav32 inh: -0.057; HIV Rev-RRE inh: 6

What do the screens show for `CCOC(=O)C1=NN(c2cccc(C)c2)C2(S1)SC(C(C)=O)=C(C)N2c1ccccc1` (stereo unspecified)?
FAK inh: -2; Pyk2 oligo antag: 1.2; PLK1 inh: -3; PLK1 PBD inh: -17; Cav32 inh: -3.5*; HIV Rev-RRE inh: 4

What do the screens show for `CCOC(=O)C1(C)/C(=N/Nc2ccc(Cl)cc2)C(=O)C(=O)N1c1ccccc1` (stereo unspecified)?
FAK inh: -3; Pyk2 oligo antag: -1.3; PLK1 inh: -11; PLK1 PBD inh: -2; Cav32 inh: -3.3; HIV Rev-RRE inh: 5

How did COCCNC(=O)CS(=O)(=O)Cc1nc(-c2ccc(C)cc2)oc1C do in these assays?
FAK inh: 3; PLK1 inh: 67*; PLK1 PBD inh: 16; Cav32 inh: 0.83; HIV Rev-RRE inh: 6

What do the screens show for `CC(=O)Nc1ccc(S(=O)(=O)NCCSCc2c(Cl)cccc2Cl)cc1`?
FAK inh: 6; Pyk2 oligo antag: -0.19; PLK1 inh: -5; PLK1 PBD inh: 4; Cav32 inh: -5.1*; HIV Rev-RRE inh: 8

How did O=C(Nc1nnc(-c2ccc3c(c2)CCCC3)o1)c1ccc(Cl)cc1Cl do in these assays?
FAK inh: -7; PLK1 inh: -17; PLK1 PBD inh: 13; Cav32 inh: -3.2*; HIV Rev-RRE inh: -1

What do the screens show for `O=C(Cn1nc(Cc2cccnc2)c2ccccc2c1=O)NCc1ccc(F)cc1`?
FAK inh: -1; PLK1 inh: -12; PLK1 PBD inh: -12; Cav32 inh: 0.09; HIV Rev-RRE inh: -1

Results for COc1ccc(C2NC(=O)NC(c3ccccc3)=C2c2nc3ccccc3s2)cc1 (stereo unspecified) ?
FAK inh: 0; Pyk2 oligo antag: -2.9; PLK1 inh: -12; PLK1 PBD inh: 6; Cav32 inh: -5.8*; HIV Rev-RRE inh: 6

Results for C/C=C/C(=O)Nc1cccc(C2=NOC3(C2)C[C@@H](C(N)=O)N(C(=O)C(c2ccccc2)c2ccccc2)C3)c1 (stereo partly specified) ?
Cav32 inh: 0.031

How did CCOc1cc(CNc2cccc3ccccc23)cc(Br)c1OCC(=O)NC(C)(C)C do in these assays?
FAK inh: -3; Pyk2 oligo antag: -3.7*; PLK1 inh: -15; PLK1 PBD inh: -1; Cav32 inh: -1.9; HIV Rev-RRE inh: 3

What do the screens show for `Cc1cc(C)n(C(=O)CNC(=O)CCc2ccccc2)n1`?
FAK inh: 3; Pyk2 oligo antag: 0.76; PLK1 inh: -1; PLK1 PBD inh: -7; Cav32 inh: -0.84; HIV Rev-RRE inh: 2

How did CCOc1ccc(NC(=O)CN2CCN(CC(=O)Nc3cccc(F)c3)CC2)cc1 do in these assays?
Pyk2 oligo antag: 0.05; Cav32 inh: 0.72

Results for O=C(CCc1nc(-c2ccccc2)c(-c2ccccc2)o1)OCc1ccc(Cl)cc1 ?
FAK inh: 2; Pyk2 oligo antag: 0.27; PLK1 inh: -13; PLK1 PBD inh: 7; Cav32 inh: -4.3*; HIV Rev-RRE inh: 15

How did CC(=O)OC1COC(OC2C(O)C(C)OC(OC3C(OC4CCC5(C)C(CCC6(C)C5CC=C5C7CC(C)(C)CCC7(C(=O)O)CCC56C)C4(C)CO)OCC(O)C3O)C2O)C(O)C1OC(C)=O (stereo unspecified) do in these assays?
Cav32 inh: -5*

Results for c1cc(CN2CCCCC2)cc(OCCCNc2nc3ccccc3s2)c1 ?
Cav32 inh: -4.3*

What do the screens show for `O=C(NCc1ccc(F)cc1)c1cc(S(=O)(=O)N2CCOCC2)ccc1F`?
FAK inh: -1; Pyk2 oligo antag: 1.1; PLK1 inh: -10; PLK1 PBD inh: 4; Cav32 inh: -5.2*; HIV Rev-RRE inh: 5

Results for COc1ccc(CSc2nnc(Cc3sc(-c4ccccc4)nc3-c3ccccc3)o2)cc1 ?
FAK inh: 2; Pyk2 oligo antag: -0.33; PLK1 inh: -12; PLK1 PBD inh: -3; Cav32 inh: -5.2*; HIV Rev-RRE inh: 7

How did O=C(c1ccc(Cl)c(Cl)c1)N(Cc1ccco1)c1ccc(O)cc1 do in these assays?
FAK inh: 0; Pyk2 oligo antag: -2.1; PLK1 inh: -3; PLK1 PBD inh: -12; Cav32 inh: -7.4*; HIV Rev-RRE inh: 7

How did CCOc1ccc(N2CC(C(=O)Nc3ccc(F)cc3F)CC2=O)cc1 (stereo unspecified) do in these assays?
FAK inh: -1; Pyk2 oligo antag: 0.65; PLK1 inh: -12; PLK1 PBD inh: -7; Cav32 inh: -1.3; HIV Rev-RRE inh: -1

Results for COCCn1c(=O)c2c(nc3n2CCN3c2ccc(C)cc2)n(C)c1=O ?
FAK inh: -1; PLK1 inh: -11; PLK1 PBD inh: -4; Cav32 inh: 0.19; HIV Rev-RRE inh: 2

What do the screens show for `CCOC(=O)c1ccccc1-c1csc(NS(=O)(=O)c2ccc(Cl)cc2)n1`?
FAK inh: -5; Pyk2 oligo antag: -1.4; PLK1 inh: -14; PLK1 PBD inh: 3; Cav32 inh: -9.2*; HIV Rev-RRE inh: -4

How did COc1ccc(CC(=O)Nc2ccc(-c3noc(-c4cccc(OC)c4)n3)cc2)cc1 do in these assays?
FAK inh: 1; Pyk2 oligo antag: 0.91; PLK1 inh: -9; PLK1 PBD inh: 38; Cav32 inh: -4.2*; HIV Rev-RRE inh: 2

How did Cc1ccccc1-n1ncc2c(SCC(=O)N3c4ccccc4CC3C)ncnc21 (stereo unspecified) do in these assays?
FAK inh: -3; Pyk2 oligo antag: -1.8; PLK1 inh: -1; PLK1 PBD inh: -31; Cav32 inh: -0.67; HIV Rev-RRE inh: 8

Results for Cc1oc(-c2cccc(Cl)c2)nc1CN1CCCC(C(=O)NCc2ccco2)C1 (stereo unspecified) ?
FAK inh: -2; Pyk2 oligo antag: -0.4; PLK1 inh: 3; PLK1 PBD inh: 8; Cav32 inh: -1.5; HIV Rev-RRE inh: 3

How did Cc1ccc(-c2nnc(SCC(=O)N3CCCC3)o2)cc1 do in these assays?
FAK inh: 1; Pyk2 oligo antag: 0.99; PLK1 inh: -14; PLK1 PBD inh: 5; Cav32 inh: 0.2; HIV Rev-RRE inh: 1

What do the screens show for `CCC(c1nnnn1C1CCCCC1)N(Cc1ccco1)Cc1cc2ccc(OC)cc2[nH]c1=O` (stereo unspecified)?
FAK inh: 4; Pyk2 oligo antag: 0.67; PLK1 inh: -7; PLK1 PBD inh: -19; Cav32 inh: -0.68; HIV Rev-RRE inh: 7
